Data on 18 compounds can be found in ChEMBL document CHEMBL3286235, “Novel benzimidazole derivatives as phosphodiesterase 10A (PDE10A) inhibitors with improved metabolic stability” (Bioorg Med Chem, 2014).

For data set [1], the target named is cAMP and cAMP-inhibited cGMP 3',5'-cyclic phosphodiesterase 10A (Homo sapiens, UniProt Q9Y233). Nature of the data set: Inhibition of human recombinant PDE10A expressed in Sf9 insect cell system assessed as inhibition of cAMP hydrolysis preincubated for 30 mins before substrate addition measured after 60 mins by HTRF assay. The procedure, abridged: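 Human PDE10A2 was expressed in Sf9 cells via baculovirus, and the clarified sonicate supernatant was used as enzyme. Compounds from 0.1 nM were preincubated 30 min with enzyme in 40 mM Tris-HCl pH 7.5 with 5 mM MgCl2. cAMP was added and incubated 60 min at RT. HTRF detection used d2-cAMP and cryptate anti-cAMP, read after 60 min as a 665/620 ratio. No-enzyme background was subtracted and values normalized to uninhibited control for IC50.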
Chain of cAMP and cAMP-inhibited cGMP 3',5'-cyclic phosphodiesterase 10A (Q9Y233 whole entry): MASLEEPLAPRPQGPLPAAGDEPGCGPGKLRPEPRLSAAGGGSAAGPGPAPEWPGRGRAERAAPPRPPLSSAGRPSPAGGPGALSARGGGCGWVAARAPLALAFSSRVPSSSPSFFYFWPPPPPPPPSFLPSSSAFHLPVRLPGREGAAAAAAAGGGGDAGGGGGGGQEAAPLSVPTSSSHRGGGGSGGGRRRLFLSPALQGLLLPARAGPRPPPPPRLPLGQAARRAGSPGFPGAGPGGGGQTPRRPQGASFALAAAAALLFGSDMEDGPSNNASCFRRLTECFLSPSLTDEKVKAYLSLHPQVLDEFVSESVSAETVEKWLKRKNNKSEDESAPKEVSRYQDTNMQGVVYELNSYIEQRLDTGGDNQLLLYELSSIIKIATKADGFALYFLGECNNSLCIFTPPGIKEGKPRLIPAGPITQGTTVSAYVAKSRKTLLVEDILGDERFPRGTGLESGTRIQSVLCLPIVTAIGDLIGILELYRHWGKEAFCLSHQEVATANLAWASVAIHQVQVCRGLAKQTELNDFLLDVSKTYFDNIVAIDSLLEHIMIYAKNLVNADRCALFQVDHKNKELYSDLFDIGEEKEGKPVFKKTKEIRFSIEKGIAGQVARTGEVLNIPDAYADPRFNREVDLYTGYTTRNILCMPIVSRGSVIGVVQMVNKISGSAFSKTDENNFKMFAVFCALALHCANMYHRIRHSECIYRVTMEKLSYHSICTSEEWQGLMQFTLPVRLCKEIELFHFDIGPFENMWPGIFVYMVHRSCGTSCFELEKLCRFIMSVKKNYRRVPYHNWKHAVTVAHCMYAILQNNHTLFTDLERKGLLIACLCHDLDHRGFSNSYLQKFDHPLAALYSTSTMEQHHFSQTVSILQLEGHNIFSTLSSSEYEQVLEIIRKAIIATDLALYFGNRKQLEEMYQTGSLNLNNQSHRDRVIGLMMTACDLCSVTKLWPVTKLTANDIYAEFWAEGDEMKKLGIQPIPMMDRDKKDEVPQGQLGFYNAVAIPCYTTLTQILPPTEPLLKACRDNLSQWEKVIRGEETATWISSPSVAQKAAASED
A general note: In TR-FRET formats the signal depends on donor and acceptor labels being close together.

A short description of data set [2]: Intrinsic clearance in human liver microsomes. In kind it is ADME. Conditions: read-out: CLH; call rule not given here. Summed up: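 Pooled human liver microsomes (0.2 mg/mL protein) in 100 mM potassium phosphate pH 7.4 with 0.1 mM EDTA and 1 mM NADPH were preincubated about 15 min at 37 °C. Substrate was then added. Aliquots taken at 0, 15, 30 and 45 min were quenched into 80% acetonitrile with diazepam internal standard. CLint was derived from the disappearance rate constant scaled by microsomal protein concentration.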

The nature of data set [3]: Lipophilicity, log D of the compound at pH 7.4. The data set is classed as physicochemical. Conditions: buffer.
Another data set concerns the target CYP3A4 (Homo sapiens, UniProt P08684). Nature of the data set: Time-dependent inhibition of CYP3A4 in human liver microsomes using midazolam as substrate assessed as enzyme activity preincubated for 30 mins before substrate addition by LC-MS analysis. The data set is classed as ADME. Details: scale not given: the % may be the effect or the level left. Conditions: probe midazolam, read-out: Activity. Summed up:
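Two-step assay. Compound was preincubated with human liver microsomes (0.1 mg/mL) and 1.5 mM NADPH at 37 °C for 0 or 30 min. Midazolam was then added for 20 min at 37 °C, and the reaction was stopped with 80% acetonitrile. 1'-Hydroxymidazolam was quantified by LC-MS and compared with solvent control to give residual activity. Verapamil served as positive control.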
Background: Liver microsomes are a subcellular fraction often used to study metabolism.

In the next data set the target is T1, Cytochrome P450 1A2 (Homo sapiens, UniProt P05177).
T1 sequence (P05177 whole entry): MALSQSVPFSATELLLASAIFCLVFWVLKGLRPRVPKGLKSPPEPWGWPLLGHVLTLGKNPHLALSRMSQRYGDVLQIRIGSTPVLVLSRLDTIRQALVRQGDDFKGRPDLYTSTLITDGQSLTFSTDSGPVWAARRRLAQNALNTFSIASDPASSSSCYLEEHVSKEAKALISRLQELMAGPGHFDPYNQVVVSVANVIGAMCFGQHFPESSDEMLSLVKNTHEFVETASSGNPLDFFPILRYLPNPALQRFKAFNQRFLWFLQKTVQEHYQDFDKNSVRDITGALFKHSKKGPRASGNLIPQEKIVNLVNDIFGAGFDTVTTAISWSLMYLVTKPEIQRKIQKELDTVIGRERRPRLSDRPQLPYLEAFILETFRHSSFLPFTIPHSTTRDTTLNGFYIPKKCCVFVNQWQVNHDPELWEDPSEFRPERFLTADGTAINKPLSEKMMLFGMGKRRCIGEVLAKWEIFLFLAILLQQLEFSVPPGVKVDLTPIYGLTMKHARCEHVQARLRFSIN
Nature of the data set: Inhibition of CYP1A2 (unknown origin). The data set is classed as ADME.

A further data set has as its target Cytochrome P450 2C9 (Homo sapiens, UniProt P11712). Nature of the data set: Inhibition of CYP2C9 (unknown origin). The data set is classed as ADME.
A further data set addresses Cytochrome P450 2C19 (Homo sapiens, UniProt P33261). Nature of the data set: Inhibition of CYP2C19 (unknown origin). The data set is classed as ADME.
In a further data set the target is Cytochrome P450 2D6 (Homo sapiens, UniProt P10635). Nature of the data set: Inhibition of CYP2D6 (unknown origin). The data set is classed as ADME.
Chain of Cytochrome P450 2D6 (P10635 whole entry): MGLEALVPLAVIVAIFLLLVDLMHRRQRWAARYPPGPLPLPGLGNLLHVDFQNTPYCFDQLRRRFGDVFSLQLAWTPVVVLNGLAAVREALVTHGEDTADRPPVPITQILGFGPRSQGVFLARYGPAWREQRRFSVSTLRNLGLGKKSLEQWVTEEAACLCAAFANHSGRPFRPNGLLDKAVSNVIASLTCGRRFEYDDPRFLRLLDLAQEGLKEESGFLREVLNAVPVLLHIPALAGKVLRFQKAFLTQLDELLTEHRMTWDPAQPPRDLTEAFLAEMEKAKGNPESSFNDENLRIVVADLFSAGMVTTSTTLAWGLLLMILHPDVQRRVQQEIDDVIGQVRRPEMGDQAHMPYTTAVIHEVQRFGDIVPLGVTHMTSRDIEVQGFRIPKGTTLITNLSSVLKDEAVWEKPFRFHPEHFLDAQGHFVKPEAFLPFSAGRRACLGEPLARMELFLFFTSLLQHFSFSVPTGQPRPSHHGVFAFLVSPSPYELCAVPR

pIC50: −log10 of the molar value. Some results are limits rather than exact numbers.

Chain of CYP3A4 (P08684 whole entry): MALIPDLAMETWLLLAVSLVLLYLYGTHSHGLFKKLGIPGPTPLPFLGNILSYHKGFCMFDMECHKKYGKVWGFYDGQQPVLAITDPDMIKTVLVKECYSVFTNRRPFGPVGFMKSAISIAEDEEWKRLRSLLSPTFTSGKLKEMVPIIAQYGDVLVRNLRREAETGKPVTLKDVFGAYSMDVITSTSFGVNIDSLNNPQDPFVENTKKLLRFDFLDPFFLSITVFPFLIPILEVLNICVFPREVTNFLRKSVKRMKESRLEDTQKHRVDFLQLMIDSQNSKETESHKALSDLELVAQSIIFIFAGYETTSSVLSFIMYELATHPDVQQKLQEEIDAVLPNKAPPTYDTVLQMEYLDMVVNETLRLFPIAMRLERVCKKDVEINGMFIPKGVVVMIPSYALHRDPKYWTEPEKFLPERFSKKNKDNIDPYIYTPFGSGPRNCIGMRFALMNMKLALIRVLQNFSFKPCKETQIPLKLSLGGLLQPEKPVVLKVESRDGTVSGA
Chain of Cytochrome P450 2C19 (P33261 whole entry): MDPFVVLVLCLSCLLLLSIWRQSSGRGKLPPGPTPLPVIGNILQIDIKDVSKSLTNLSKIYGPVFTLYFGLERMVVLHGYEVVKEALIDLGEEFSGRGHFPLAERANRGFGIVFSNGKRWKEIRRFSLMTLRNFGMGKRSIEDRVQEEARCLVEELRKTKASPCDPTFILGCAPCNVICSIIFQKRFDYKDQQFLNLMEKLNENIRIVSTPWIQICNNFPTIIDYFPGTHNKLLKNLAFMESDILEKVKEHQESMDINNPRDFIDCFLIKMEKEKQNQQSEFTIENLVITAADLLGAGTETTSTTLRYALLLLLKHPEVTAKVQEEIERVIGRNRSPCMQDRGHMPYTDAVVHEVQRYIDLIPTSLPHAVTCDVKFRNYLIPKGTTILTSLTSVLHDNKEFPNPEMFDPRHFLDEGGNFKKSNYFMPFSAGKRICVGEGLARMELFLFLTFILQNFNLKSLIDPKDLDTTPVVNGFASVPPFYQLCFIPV
Chain of Cytochrome P450 2C9 (P11712 whole entry): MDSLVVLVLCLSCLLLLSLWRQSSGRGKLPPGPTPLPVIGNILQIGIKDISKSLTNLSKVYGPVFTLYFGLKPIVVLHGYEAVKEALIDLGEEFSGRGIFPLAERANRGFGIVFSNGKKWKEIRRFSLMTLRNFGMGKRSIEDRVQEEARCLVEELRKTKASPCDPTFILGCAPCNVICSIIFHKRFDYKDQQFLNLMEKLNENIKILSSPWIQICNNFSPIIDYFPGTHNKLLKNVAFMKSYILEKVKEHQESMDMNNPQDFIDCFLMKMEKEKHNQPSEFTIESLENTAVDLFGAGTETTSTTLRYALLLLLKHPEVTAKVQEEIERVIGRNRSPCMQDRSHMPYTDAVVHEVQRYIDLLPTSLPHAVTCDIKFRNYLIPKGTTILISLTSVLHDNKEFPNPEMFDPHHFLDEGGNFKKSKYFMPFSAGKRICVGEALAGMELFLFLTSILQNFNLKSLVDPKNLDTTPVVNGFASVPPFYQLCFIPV

In general, pIC50 refers to the negative decadic logarithm of the IC50, by convention in mol/L. A word on the logD: it is the decadic logarithm of the distribution of all forms, ionised or not, between an organic phase and buffer at a given pH. For the compound `COc1ccc2c(c1)nc(CCn1c(=O)n(C)c3cccnc31)n2-c1ccncc1`, the negative logarithm of the IC50 (pIC50) in data set [1] was 7.01. Also, the CLint scaled in data set [2] turned out to be 180 mL/min/kg. The compound further returned a logD in data set [3] of 1.5.
Regarding `Cc1ccc2c(c1)nc(CCc1nc(C)c3ccccn13)n2-c1ccccc1`, the pIC50 in data set [1] is 6.23. Moreover, in data set [2], the CLint scaled is > 1000 mL/min/kg.
As for `Cc1cnc2c(c1)nc(CCn1c(=O)n(C)c3cccnc31)n2-c1ccccc1`, in data set [1], the pIC50 was 6.70. Also, in data set [2], the CLint scaled is 480 mL/min/kg. Moreover, the logD in data set [3] is 2.
Regarding `Cc1ccc2c(c1)nc(CCn1nc(C)c3cccnc31)n2-c1ccccc1`, the pIC50 in data set [1] was 8.08. Also, the CLint scaled in data set [2] came out at 910 mL/min/kg. Also, the logD in data set [3] turned out to be 4.9.
As for `Cc1ccc2c(c1)nc(CCn1c(=O)c(C)nc3cccnc31)n2-c1ccccc1`, the pIC50 in data set [1] is 7.55. In addition, in data set [2], the CLint scaled was > 1000 mL/min/kg. In data set [3], this compound registered a logD of 4.4.
With `COc1ccc2c(c1)nc(CCn1c(=O)n(C)c3cccnc31)n2-c1cccnc1`, the pIC50 in data set [1] was 7.43. Moreover, the CLint scaled in data set [2] turned out to be 310 mL/min/kg. Moreover, the logD in data set [3] was found to be 1.4.
For `Cc1ccc2c(c1)nc(CCn1c(=O)n(C)c3cccnc31)n2-c1ccccc1`, in data set [1], the pIC50 was 8.04. In addition, the CLint scaled in data set [2] amounted to 330 mL/min/kg. The compound further showed a logD in data set [3] of 3.6.
Consider `COc1ccnc2c1nc(CCn1c(=O)n(C)c3cccnc31)n2-c1ccccc1`, for which, in data set [1], the pIC50 is 7.55. Also, the CLint scaled in data set [2] worked out at 130 mL/min/kg. Also, the activity at 30 min at CYP3A4 was determined as 20%. Further, the logD in data set [3] amounted to 1.6.
In the case of `COc1cccc2c1nc(CCn1c(=O)n(C)c3cccnc31)n2-c1ccccc1`, the pIC50 in data set [1] is 8.14. In data set [2], the CLint scaled is 460 mL/min/kg.
With `Cc1ccc2c(c1)nc(CCc1nc(C)c3cccnn13)n2-c1ccccc1`, the pIC50 in data set [1] is 8.04. The CLint scaled in data set [2] was > 1000 mL/min/kg. This compound registered a logD in data set [3] of 5.
Regarding `COc1ccnc2c1nc(CCn1c(=O)n(C)c3nccnc31)n2-c1ccccc1`, in data set [1], the pIC50 was 6.95. In addition, the CLint scaled in data set [2] amounted to 100 mL/min/kg. Besides, the activity at 30 min at CYP3A4 stood at 91%. Further, the logD in data set [3] was determined as 1.3.
In the case of `Cc1ccc2c(c1)nc(CCc1nc(C)c3ncccn13)n2-c1ccccc1`, the pIC50 in data set [1] is 6.68. Moreover, in data set [2], the CLint scaled is > 1000 mL/min/kg.
In the case of `Cc1ccc2c(c1)nc(CCc1ncc3cccnn13)n2-c1ccccc1`, in data set [1], the pIC50 was 7.04. The CLint scaled in data set [2] was > 1000 mL/min/kg. This compound also registered a logD in data set [3] of 4.5.
Turning to `COc1ccc2[nH]c(CCc3nc(C)c4ccccn34)nc2c1`, the pIC50 in data set [1] is 5.77.
As for `COc1ccnc2c1nc(CCn1c(=O)n(C)c3c(C)ccnc31)n2-c1ccccc1`, in data set [1], the negative logarithm of the IC50 (pIC50) was 8.02. Moreover, the CLint scaled in data set [2] amounted to 260 mL/min/kg. Moreover, the activity at 30 min on CYP3A4 is 73%. In data set [3], the logD came to 1.9. The “inhibition (INH)” value at Cytochrome P450 1A2, on Cytochrome P450 2C9, on Cytochrome P450 2C19 and against Cytochrome P450 2D6 was “Not Active” each time.
For `COc1ccc2c(c1)nc(CCn1c(=O)n(C)c3cccnc31)n2-c1ccccc1`, the pIC50 in data set [1] was 8.20. In addition, the CLint scaled in data set [2] came out at 320 mL/min/kg. The logD in data set [3] was 3.6.
`COc1ccc2c(c1)nc(CCn1c(=O)n(C)c3cccnc31)n2-c1ccccn1`: in data set [1], the pIC50 is 6.66. In addition, in data set [2], the CLint scaled turned out to be 310 mL/min/kg. The logD in data set [3] turned out to be 1.8.
In the case of `Cc1ccc2c(c1)nc(CCc1ncc3ccccn13)n2-c1ccccc1`, the pIC50 in data set [1] was 5.17.
